This is an account of results in ChEMBL document CHEMBL4673248, “Discovery and Characterization of BAY 1214784, an Orally Available Spiroindoline Derivative Acting as a Potent and Selective Antagonist of the Human Gonadotropin-Releasing Hormone Receptor as Proven in a First-In-Human Study in Postmenopausal Women” (J Med Chem, 2020).

Bounds are passed on as bounds.

The nature of data set [1]: Maximum oral bioavailability in Han Wistar rat hepatocytes at 1 uM measured after 2 to 90 mins by LC-MS/MS analysis. It counts as ADME, Hepatocyte. The settings on record: time 2-90 min, read-out: Fmax.
Data set [2] has as its target Mitogen-activated protein kinase 14 (Homo sapiens, UniProt Q16539). The data set can be described thus: Inhibition of MAPK14 (unknown origin).
Data set [3] concerns the target Mitogen-activated protein kinase 3 (Homo sapiens, UniProt P27361). The data set can be described thus: Inhibition of MAPK3 (unknown origin).
A further data set deals with Cytochrome P450 3A4 (Homo sapiens, UniProt P08684). Kind of data set: Inhibition of CYP3A4 in human liver microsomes using […] as substrate by LC-MS/MS analysis. It counts as ADME. (In general: Microsomes from liver hold many membrane-bound enzymes, among them those of drug oxidation.)
In another data set the test system is Cynomolgus monkey. The data set can be described thus: Suppression of orchiectomy-induced increase in plasma luteinizing hormone level in cynomolgus monkey at 20 mg/kg, po measured up to 24 hrs by RIA. Conditions: time hrs <=24. The data set is classed as functional, Macaca fascicularis. The essentials:
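Orchiectomized cynomolgus monkeys given a single oral dose of 20 mg/kg. Plasma LH suppression expressed relative to baseline levels.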

Sequence of Mitogen-activated protein kinase 3 (P27361 whole entry): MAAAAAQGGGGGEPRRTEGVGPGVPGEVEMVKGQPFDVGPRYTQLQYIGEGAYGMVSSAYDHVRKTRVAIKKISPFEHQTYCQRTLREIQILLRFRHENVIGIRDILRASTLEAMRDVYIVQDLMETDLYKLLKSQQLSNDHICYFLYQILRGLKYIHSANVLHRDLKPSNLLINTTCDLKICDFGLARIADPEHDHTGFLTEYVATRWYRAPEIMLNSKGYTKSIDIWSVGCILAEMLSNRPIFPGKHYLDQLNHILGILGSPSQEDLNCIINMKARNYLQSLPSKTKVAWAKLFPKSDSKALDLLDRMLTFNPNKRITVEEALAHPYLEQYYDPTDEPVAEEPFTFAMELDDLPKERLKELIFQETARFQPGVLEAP
Sequence of Cytochrome P450 3A4 (P08684 whole entry): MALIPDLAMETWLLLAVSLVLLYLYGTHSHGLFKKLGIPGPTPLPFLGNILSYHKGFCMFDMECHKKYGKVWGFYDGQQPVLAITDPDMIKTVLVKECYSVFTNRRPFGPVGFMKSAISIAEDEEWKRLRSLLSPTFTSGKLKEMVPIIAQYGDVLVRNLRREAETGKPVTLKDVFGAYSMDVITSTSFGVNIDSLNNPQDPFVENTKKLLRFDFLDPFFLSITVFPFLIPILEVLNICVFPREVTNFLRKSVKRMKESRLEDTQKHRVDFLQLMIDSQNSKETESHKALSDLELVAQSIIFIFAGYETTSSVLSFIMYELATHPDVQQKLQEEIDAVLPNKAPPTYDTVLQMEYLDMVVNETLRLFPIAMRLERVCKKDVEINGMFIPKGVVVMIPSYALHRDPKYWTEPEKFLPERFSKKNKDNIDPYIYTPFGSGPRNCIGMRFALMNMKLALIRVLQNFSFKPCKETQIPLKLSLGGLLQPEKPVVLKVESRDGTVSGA
Sequence of Mitogen-activated protein kinase 14 (Q16539 whole entry): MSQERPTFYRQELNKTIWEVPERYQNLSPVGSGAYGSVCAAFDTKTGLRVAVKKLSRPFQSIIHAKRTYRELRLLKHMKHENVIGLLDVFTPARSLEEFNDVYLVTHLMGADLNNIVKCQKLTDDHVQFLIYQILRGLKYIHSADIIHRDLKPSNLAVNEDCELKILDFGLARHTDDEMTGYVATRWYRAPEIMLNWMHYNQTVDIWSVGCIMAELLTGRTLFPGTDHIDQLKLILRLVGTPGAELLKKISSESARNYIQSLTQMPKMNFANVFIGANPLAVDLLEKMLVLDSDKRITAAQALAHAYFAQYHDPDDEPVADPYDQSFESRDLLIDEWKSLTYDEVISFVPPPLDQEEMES

The IC50 is the concentration at which inhibition is half-maximal. For the compound `O=C(NCc1ncc(C(F)(F)F)cc1Cl)c1ccc2c(c1)C1(CCS(=O)(=O)CC1)[C@H](C1CC1)N2S(=O)(=O)c1ccc(F)cc1` [BAY-784], in data set [1], the Fh at 1 µM amounted to 82%. The half-maximal inhibitory concentration (IC50) in data set [2] is 10.7 µM; in data set [3] it was 4.9 µM; against Cytochrome P450 3A4, above 10 µM. Further, in the data set with Cynomolgus monkey, the Activity entry is listed as “<=60%”.
